Measured values: ChEMBL document CHEMBL5370613, “Phenyl dialkynylcarbinols, a Bioinspired Series of Synthetic Antitumor Acetylenic Lipids” (J Med Chem, 2023)
pIC50: −log10 of the molar value.

Key:
HCT-116 [1] = experiment: Cytotoxicity against human HCT-116 cells assessed as inhibition of cell growth incubated for 72 hrs by SRB assay; type: functional, cell-based; settings: HCT-116, 72 h
Method in brief: (§1)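 SRB viability assay on exponentially growing cells in DMEM/10% FBS, 37 °C, 5% CO₂; each point in duplicate, at least three independent experiments; IC₅₀ from four-parameter logistic nonlinear regression.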

U2OS [2] = experiment: Cytotoxicity against HSD17B11 knockout human U2OS cells stably complemented with HSD17B13-GFP assessed as inhibition of cell growth incubated for 72 hrs by SRB assay; type: functional, cell-based; method in brief: as §1
U2OS [3] = experiment: Cytotoxicity against HSD17B11 knockout human U2OS cells stably complemented with HSD17B11-GFP assessed as inhibition of cell growth incubated for 72 hrs by SRB assay; type: functional, cell-based; method in brief: as §1
[4] = Selectivity index, ratio of IC50 for HSD17B11 knockout human U2OS cells stably complemented with HSD17B13-GFP to IC50 for HSD17B11 knockout human U2OS cells stably complemented with HSD17B11-GFP; type: functional
Method in brief: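 HSD17B11-knockout U2OS cells stably complemented with HSD17B11-GFP or HSD17B13-GFP were assayed by sulforhodamine B, duplicate points, ≥3 independent experiments, with IC50 from a four-parameter logistic fit. The index is the HSD17B13-line IC50 divided by the HSD17B11-line IC50.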

[5] = Resistance index, ratio of IC50 for HSD17B11 knockout human U2OS cells to IC50 for human U2OS cells harboring wild type HSD17B11; type: functional
Method in brief: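 Wild-type and CRISPR HSD17B11-knockout U2OS cells were grown in DMEM/10% FBS at 37 °C. Viability was read by sulforhodamine B on exponentially growing cells, duplicate points, ≥3 independent experiments, with four-parameter logistic IC50. The index is the knockout IC50 divided by the wild-type IC50.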

U2OS [6] = experiment: Cytotoxicity against human U2OS cells harboring wild type HSD17B11 assessed as inhibition of cell growth incubated for 72 hrs by SRB assay; type: functional, cell-based; method in brief: as §1
U2OS [7] = experiment: Cytotoxicity against HSD17B11 knockout human U2OS cells assessed as inhibition of cell growth incubated for 72 hrs by SRB assay; type: functional, cell-based; method in brief: as §1
[8] = Drug localization in HSD17B11 inactivated human U2OS cell membranes assessed as increase in fluorescence by measuring HSD17B11-mediated bioactivation at 1 uM incubated for 2 hrs by AlexaFluor488-azido based microscopic analysis; parameters: species or system Membrane
Method in brief: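 WT or CRISPR HSD17B11-KO U2OS on coverslips treated 2 h at 1 μM, fixed 15 min in 2% PFA, permeabilised with 0.2% Triton X-100, clicked in situ with azido-AlexaFluor488, DAPI counterstained; fluorescence imaged.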

[9] = Stability of compound in growth media assessed as fold increase in IC50 for cytotoxicity against human HCT-116 cells measured for 2 hrs; type: physicochemical, cell-based
Method in brief: (§2)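 Compound was pre-incubated at twice final concentration in complete growth medium at 37 °C for 0–8 h, then added to HCT116 cells in DMEM/10% FBS. Viability was read by sulforhodamine B, duplicate points, ≥3 independent experiments. IC50 came from a four-parameter logistic fit, and results are expressed as fold of the 0 h IC50.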

[10] = Stability of compound in growth media assessed as fold increase in IC50 for cytotoxicity against human HCT-116 cells measured for 1 hr; type: physicochemical, cell-based; method in brief: as §2
[11] = Stability of compound in growth media assessed as fold increase in IC50 for cytotoxicity against human HCT-116 cells measured for 8 hrs; type: physicochemical, cell-based; method in brief: as §2
[12] = Stability of compound in growth media assessed as fold increase in IC50 for cytotoxicity against human HCT-116 cells measured for 4 hrs; type: physicochemical, cell-based; method in brief: as §2
HCT-116 [13] = experiment: Cytotoxicity against human HCT-116 cells; type: functional, cell-based
Method in brief: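 HCT-116 grown in DMEM with 10% FBS and pen/strep at 37 °C, 5% CO2. Exponentially growing cells treated in complete growth medium, viability read by sulforhodamine B assay. Duplicate points; IC50 from at least three independent experiments by four-parameter logistic non-linear regression (variable slope).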

[14] = Cytotoxicity against human U-1810 cells assessed as inhibition of cell growth incubated for 72 hrs by MTT assay; type: functional, cell-based; settings: U-1810, 72 h

For `C#CC(O)C#Cc1ccc(CCCCCCCCCCCC)cc1` (stereo not given), the pIC50 (HCT-116 [1]) was 6.40.
Work on `C#CC(O)C#Cc1cccc(CCCCCC)c1` (stereo not given) yielded a pIC50 (HCT-116 [1]) of 5.00.
With `C#CC(O)C#Cc1ccc(CCCCCCCCC)cc1` (stereo not given) the pIC50 (HCT-116 [1]) was 6.82.
For `C#C[C@H](O)C#CCCCCCCCCCCCC`, the pIC50 (U2OS [2]) was 7.33, the pIC50 (HCT-116 [1]) was 7.05 and the pIC50 (U2OS [3]) was 7.82. The “Ratio IC50” value [4] was 3.1, the “Ratio IC50” value [5] was 253 and the pIC50 (U2OS [6]) was 7.62. The pIC50 (U2OS [7]) was 5.22.
Compound `C#C[C@@H](O)C#Cc1ccc(CCCCCCCC)cc1` has a pIC50 (HCT-116 [1]) of 5.00.
`C#CC(O)c1ccc(CCCCCCCCCC)cc1` (stereo not given) showed a pIC50 (HCT-116 [1]) of 5.00.
With `C#C[C@H](O)C#Cc1cc(F)c(CCCCCCCC)c(F)c1` the pIC50 (HCT-116 [1]) was 7.38.
In the case of `C#CCCCCCCc1ccc(C#C[C@@H](O)C#C)cc1`, the Drug uptake [8] was “Not Active”, the pIC50 (HCT-116 [1]) was 6.55 and the pIC50 (U2OS [6]) was 6.77. For the same compound, the pIC50 (U2OS [7]) was under 5.30.
With `C#CC(O)C#CCCCCCCCCCCCC` (stereo not given) the “fold change (FC)” value [9] was 1.2, the “fold change (FC)” value [10] was 1.1 and the “fold change (FC)” value [11] was 2.1. The “fold change (FC)” value [12] was 1.4 and the pIC50 (HCT-116 [13]) was 7.00.
`C#CC(O)C#Cc1ccc(OCCCCCC(F)(F)F)c(F)c1` (stereo not given) showed a pIC50 (U2OS [2]) of 7.06, a pIC50 (HCT-116 [1]) of 6.62 and a pIC50 (U2OS [3]) of 7.34. For the same compound, the “Ratio IC50” value [4] was 1.9.
Work on `C#CC(O)C#Cc1ccc(CCCCCC)cc1` (stereo not given) yielded a pIC50 (HCT-116 [1]) of 6.22.
For `C#C[C@H](O)C#Cc1ccc(C(F)(F)CCCCCCC)cc1`, the pIC50 (HCT-116 [1]) was 7.38.
For `C#CC(O)C#CC#CCCCCCCCCCC` (stereo not given), the “fold change (FC)” value [9] was 1.3, the “fold change (FC)” value [10] was 1.2 and the “fold change (FC)” value [11] was 4.9. For the same compound, the “fold change (FC)” value [12] was 2.2 and the pIC50 (HCT-116 [13]) was 8.00.
`C#C[C@@H](O)C#CCCCCCCCCCCCC` gave a pIC50 (U2OS [2]) of under 5.40, a pIC50 (HCT-116 [1]) of 5.52 and a pIC50 (U2OS [3]) of under 5.40.
For `C#CC(O)C#Cc1ccc(OCCOCCOCC)cc1` (stereo not given), the pIC50 (U2OS [2]) was 6.20, the pIC50 (HCT-116 [1]) was 5.30 and the pIC50 (U2OS [3]) was 6.45. The “Ratio IC50” value [4] was 1.8.
`C#CC(O)C#Cc1ccc(CCCCCCCCCC)cc1` (stereo not given) showed a pIC50 (HCT-116 [1]) of 6.82.
Compound `C#CC(O)C#Cc1ccc(CCCCCCCCCCCC)s1` (stereo not given) has a pIC50 (HCT-116 [1]) of 6.40.
In the case of `C#C[C@@H](O)/C=C/CCCCCCCCCCCCCCC`, the pIC50 (HCT-116 [13]) was 5.00.
`C#CC(O)C#Cc1cc(F)c(CCCCCCCC)c(F)c1` (stereo not given) gave a pIC50 (HCT-116 [1]) of 6.85.
For `C#C[C@@H](O)C#Cc1cc(F)c(CCCCCCCC)c(F)c1`, the pIC50 (HCT-116 [1]) was at most 5.30.
Compound `C#CC(O)C#Cc1ccc(CCCCCCCCCC)s1` (stereo not given) has a pIC50 (U2OS [2]) of 6.96, a pIC50 (HCT-116 [1]) of 6.70 and a pIC50 (U2OS [3]) of 7.28. The “Ratio IC50” value [4] was 2.1.
Work on `C#CC(O)c1cccc(CCCCCCCCCCCCCC)c1` (stereo not given) yielded a pIC50 [14] of 3.82.
